Assay results: ChEMBL document CHEMBL3098105, “7,7'-Diazaindirubin--a small molecule inhibitor of casein kinase 2 in vitro and in cells” (Bioorg Med Chem, 2014)

Assays:
MCF7 [1] = assay: Cell cycle arrest in human MCF7 cells assessed as accumulation at G1 phase at 0.5 uM after 24 hrs using propidium iodide staining by FACS analysis (reference value: 57.74%); type: functional
[2] = target: CDK7/Cyclin H/MNAT1 (Homo sapiens) (UniProt P51946+P50613+P51948); assay: Inhibition of human CDK7/cyclinH/MAT1 assessed as residual activity at 1 uM relative to control; type: protein-complex assay
[3] = target: Proto-oncogene tyrosine-protein kinase receptor Ret (Homo sapiens) (UniProt P07949); assay: Inhibition of human Ret assessed as residual activity at 1 uM relative to control
SR = assay: Antiproliferative activity against human SR cells after 3 days by sulforhodamine B assay; type: functional; conditions: 72 h
[4] = target: Serine/threonine-protein kinase ULK3 (Homo sapiens) (UniProt Q6PHR2); assay: Inhibition of human ULK3 assessed as residual activity at 1 uM relative to control
M14 = assay: Antiproliferative activity against human M14 cells after 3 days by sulforhodamine B assay; type: functional; conditions: M14, 72 h
Outline: (§1)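 Tested in the NCI 60 cell line panel. GI50 is the concentration giving 50% inhibition of cell growth, and values are the mean of two series of tests.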

[5] = target: Mitogen-activated protein kinase kinase kinase 7 (Homo sapiens) (UniProt O43318); assay: Inhibition of human TAK1 assessed as residual activity at 1 uM relative to control
[6] = target: Serine/threonine-protein kinase pim-2 (Homo sapiens) (UniProt Q9P1W9); assay: Inhibition of human Pim-2 assessed as residual activity at 1 uM relative to control
[7] = target: Proto-oncogene tyrosine-protein kinase receptor Ret (Homo sapiens) (UniProt P07949); assay: Inhibition of RET (unknown origin) assessed as residual activity at 1 uM relative to control
[8] = target: Serine/threonine-protein kinase PAK 6 (Homo sapiens) (UniProt Q9NQU5); assay: Inhibition of human PAK6 assessed as residual activity at 1 uM relative to control
MCF7 [9] = assay: Cell cycle arrest in human MCF7 cells assessed as accumulation at S phase at 0.25 uM after 24 hrs using propidium iodide staining by FACS analysis (reference value: 18.59%); type: functional
[10] = target: Fibroblast growth factor receptor 1 (Homo sapiens) (UniProt P11362); assay: Inhibition of FGF-R1 (unknown origin) assessed as residual activity at 10 uM relative to control
[11] = target: ALK tyrosine kinase receptor (Homo sapiens) (UniProt Q9UM73); assay: Inhibition of human ALK assessed as residual activity at 1 uM relative to control
[12] = target: Phosphorylase b kinase gamma catalytic chain, liver/testis isoform (Homo sapiens) (UniProt P15735); assay: Inhibition of human PhKgamma2 assessed as residual activity at 1 uM relative to control
RPMI-8226 = assay: Antiproliferative activity against human RPMI8226 cells after 3 days by sulforhodamine B assay; type: functional; conditions: RPMI-8226, 72 h; outline: as §1
[13] = target: T1, Muscle, skeletal receptor tyrosine-protein kinase (Homo sapiens) (UniProt O15146); assay: Inhibition of MUSK (unknown origin) assessed as residual activity at 10 uM relative to control
T1 sequence (whole entry): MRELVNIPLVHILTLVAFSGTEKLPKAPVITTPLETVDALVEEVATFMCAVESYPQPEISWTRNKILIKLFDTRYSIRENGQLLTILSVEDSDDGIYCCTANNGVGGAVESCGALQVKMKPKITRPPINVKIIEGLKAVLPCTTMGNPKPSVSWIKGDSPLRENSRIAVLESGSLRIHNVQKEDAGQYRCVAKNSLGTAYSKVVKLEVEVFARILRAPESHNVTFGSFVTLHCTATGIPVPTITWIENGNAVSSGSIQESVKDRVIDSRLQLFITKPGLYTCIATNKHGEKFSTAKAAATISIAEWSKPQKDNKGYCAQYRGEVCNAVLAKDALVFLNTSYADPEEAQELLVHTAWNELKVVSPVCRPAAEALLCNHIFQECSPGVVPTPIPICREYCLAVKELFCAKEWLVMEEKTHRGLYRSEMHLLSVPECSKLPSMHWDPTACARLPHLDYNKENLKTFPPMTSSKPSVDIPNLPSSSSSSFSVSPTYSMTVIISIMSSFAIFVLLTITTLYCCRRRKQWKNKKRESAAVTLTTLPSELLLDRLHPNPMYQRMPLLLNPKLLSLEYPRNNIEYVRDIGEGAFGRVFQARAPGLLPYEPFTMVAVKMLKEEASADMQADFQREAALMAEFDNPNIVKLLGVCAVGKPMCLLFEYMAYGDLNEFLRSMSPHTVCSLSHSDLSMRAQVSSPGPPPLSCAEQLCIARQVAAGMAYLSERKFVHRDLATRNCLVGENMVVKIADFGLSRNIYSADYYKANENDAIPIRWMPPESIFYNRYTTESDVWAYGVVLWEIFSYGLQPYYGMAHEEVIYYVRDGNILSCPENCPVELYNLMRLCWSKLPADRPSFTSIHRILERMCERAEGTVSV

[14] = target: Tyrosine-protein kinase JAK2 (Homo sapiens) (UniProt O60674); assay: Inhibition of JAK2 (unknown origin) assessed as residual activity at 1 uM relative to control
[15] = target: cAMP-dependent protein kinase catalytic subunit PRKX (Homo sapiens) (UniProt P51817); assay: Inhibition of human PrKX assessed as residual activity at 1 uM relative to control
[16] = target: Vascular endothelial growth factor receptor 3 (Homo sapiens) (UniProt P35916); assay: Inhibition of human Flt4 assessed as residual activity at 1 uM relative to control
[17] = target: T2, Aurora kinase A (Homo sapiens) (UniProt O14965); assay: Inhibition of human Aurora-A assessed as residual activity at 1 uM relative to control
T2 sequence (whole entry): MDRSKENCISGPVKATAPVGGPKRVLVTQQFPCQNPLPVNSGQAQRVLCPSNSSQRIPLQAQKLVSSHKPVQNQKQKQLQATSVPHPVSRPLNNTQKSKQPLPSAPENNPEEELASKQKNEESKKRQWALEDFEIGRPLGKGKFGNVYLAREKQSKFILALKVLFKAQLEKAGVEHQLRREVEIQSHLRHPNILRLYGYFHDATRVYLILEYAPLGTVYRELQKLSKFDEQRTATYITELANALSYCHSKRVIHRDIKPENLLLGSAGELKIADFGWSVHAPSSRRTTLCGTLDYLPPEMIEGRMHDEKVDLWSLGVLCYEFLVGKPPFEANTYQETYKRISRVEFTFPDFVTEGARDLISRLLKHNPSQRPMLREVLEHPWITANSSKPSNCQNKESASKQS

[18] = Antiproliferative activity against human NCI-ADR-RES cells after 3 days by sulforhodamine B assay; type: functional; conditions: 72 h; outline: as §1
[19] = test system: Ribosomal protein S6 kinase alpha-6 (Homo sapiens); assay: Inhibition of human Rsk4 assessed as residual activity at 1 uM relative to control
[20] = target: Serine/threonine-protein kinase ULK2 (Homo sapiens) (UniProt Q8IYT8); assay: Inhibition of human ULK2 assessed as residual activity at 1 uM relative to control
[21] = target: Tyrosine-protein kinase Fgr (Homo sapiens) (UniProt P09769); assay: Inhibition of human Fgr assessed as residual activity at 1 uM relative to control
Tyrosine-protein kinase Fgr (Homo sapiens), sequence (P09769 2-529 limits assumed): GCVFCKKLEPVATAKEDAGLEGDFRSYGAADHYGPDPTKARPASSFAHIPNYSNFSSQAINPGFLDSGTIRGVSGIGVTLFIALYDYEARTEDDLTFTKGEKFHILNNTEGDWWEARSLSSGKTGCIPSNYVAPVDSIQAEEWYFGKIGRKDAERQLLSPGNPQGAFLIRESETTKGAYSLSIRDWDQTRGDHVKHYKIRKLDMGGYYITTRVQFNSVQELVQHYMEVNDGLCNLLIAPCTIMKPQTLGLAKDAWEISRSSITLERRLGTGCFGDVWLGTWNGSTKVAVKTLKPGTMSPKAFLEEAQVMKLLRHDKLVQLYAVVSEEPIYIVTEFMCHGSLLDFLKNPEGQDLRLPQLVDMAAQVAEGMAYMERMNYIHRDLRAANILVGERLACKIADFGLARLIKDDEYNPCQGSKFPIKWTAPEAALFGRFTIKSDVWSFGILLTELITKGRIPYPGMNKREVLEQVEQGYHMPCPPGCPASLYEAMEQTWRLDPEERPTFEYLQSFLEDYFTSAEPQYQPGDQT

Proto-oncogene tyrosine-protein kinase receptor Ret (Homo sapiens), sequence (P07949 whole entry): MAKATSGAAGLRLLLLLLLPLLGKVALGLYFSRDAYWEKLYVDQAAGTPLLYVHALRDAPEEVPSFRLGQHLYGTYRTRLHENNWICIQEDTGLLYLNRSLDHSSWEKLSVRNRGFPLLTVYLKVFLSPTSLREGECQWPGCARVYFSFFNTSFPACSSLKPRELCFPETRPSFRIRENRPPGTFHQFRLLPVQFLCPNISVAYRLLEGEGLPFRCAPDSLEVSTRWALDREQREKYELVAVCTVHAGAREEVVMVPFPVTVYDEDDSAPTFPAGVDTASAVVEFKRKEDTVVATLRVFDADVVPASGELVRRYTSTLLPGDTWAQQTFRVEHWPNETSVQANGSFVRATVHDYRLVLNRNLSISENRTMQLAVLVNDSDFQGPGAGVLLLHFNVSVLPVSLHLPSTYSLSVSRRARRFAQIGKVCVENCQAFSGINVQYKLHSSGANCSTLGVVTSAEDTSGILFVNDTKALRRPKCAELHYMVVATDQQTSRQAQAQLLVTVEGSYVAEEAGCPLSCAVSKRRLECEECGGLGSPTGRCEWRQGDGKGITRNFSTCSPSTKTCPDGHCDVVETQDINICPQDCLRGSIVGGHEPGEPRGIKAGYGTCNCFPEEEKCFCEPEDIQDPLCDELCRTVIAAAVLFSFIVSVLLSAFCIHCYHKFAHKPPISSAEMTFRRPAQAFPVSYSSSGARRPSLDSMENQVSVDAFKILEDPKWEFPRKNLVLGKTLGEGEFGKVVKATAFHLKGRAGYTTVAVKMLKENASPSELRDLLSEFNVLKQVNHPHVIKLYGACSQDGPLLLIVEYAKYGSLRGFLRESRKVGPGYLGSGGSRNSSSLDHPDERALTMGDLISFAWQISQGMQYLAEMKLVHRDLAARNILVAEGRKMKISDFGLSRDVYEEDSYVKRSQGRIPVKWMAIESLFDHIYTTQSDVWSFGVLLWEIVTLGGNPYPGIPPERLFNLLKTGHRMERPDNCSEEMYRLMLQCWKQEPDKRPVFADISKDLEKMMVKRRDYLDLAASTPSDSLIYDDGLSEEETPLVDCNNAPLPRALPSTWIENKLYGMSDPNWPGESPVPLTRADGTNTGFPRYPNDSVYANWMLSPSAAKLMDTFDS
cAMP-dependent protein kinase catalytic subunit PRKX (Homo sapiens), sequence (P51817 whole entry): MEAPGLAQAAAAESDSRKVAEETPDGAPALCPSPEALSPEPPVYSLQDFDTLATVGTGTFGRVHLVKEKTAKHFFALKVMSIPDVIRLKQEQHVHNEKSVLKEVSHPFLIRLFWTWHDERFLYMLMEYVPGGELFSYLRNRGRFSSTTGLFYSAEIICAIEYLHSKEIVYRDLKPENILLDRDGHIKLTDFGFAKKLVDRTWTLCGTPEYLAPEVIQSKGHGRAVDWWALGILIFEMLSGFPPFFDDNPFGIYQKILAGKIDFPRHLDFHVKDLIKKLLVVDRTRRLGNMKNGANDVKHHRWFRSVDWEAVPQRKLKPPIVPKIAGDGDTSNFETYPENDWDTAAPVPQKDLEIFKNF
Serine/threonine-protein kinase pim-2 (Homo sapiens), sequence (Q9P1W9 whole entry, looked up): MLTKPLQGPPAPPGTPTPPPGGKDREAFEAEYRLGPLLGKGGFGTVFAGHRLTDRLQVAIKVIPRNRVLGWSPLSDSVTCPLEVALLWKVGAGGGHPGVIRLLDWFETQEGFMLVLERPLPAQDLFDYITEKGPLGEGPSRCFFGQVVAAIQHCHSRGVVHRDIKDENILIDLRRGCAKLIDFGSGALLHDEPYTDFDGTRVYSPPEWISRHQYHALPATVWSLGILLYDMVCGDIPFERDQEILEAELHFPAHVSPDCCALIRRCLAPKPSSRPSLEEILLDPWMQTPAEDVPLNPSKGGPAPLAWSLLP
Serine/threonine-protein kinase ULK2 (Homo sapiens), sequence (Q8IYT8 whole entry): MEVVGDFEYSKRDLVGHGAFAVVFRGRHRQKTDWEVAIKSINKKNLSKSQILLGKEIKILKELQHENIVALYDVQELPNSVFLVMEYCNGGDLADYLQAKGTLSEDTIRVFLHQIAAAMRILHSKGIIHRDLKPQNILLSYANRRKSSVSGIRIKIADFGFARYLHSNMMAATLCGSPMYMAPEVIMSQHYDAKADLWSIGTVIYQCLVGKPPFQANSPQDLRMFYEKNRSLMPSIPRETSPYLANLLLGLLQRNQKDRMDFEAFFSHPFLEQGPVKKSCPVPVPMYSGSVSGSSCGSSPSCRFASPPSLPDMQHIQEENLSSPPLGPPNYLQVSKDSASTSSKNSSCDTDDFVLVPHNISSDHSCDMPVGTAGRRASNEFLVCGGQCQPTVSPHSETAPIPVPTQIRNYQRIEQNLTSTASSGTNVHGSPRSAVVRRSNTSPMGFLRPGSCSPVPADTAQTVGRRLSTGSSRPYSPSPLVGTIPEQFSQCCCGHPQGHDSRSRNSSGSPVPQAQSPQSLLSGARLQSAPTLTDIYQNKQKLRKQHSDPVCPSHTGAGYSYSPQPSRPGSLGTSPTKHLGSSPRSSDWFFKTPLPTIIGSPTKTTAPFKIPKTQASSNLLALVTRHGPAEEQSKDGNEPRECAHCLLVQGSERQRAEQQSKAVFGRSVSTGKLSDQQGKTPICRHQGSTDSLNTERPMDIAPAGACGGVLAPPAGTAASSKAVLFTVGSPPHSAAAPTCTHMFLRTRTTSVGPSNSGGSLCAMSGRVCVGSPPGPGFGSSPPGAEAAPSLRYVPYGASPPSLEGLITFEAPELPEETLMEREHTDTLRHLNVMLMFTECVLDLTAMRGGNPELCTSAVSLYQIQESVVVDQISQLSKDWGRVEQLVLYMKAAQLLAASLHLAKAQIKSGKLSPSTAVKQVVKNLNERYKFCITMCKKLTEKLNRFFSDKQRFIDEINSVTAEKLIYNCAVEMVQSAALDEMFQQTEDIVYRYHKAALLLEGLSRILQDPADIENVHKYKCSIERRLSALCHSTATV
Serine/threonine-protein kinase PAK 6 (Homo sapiens), sequence (Q9NQU5 whole entry, looked up): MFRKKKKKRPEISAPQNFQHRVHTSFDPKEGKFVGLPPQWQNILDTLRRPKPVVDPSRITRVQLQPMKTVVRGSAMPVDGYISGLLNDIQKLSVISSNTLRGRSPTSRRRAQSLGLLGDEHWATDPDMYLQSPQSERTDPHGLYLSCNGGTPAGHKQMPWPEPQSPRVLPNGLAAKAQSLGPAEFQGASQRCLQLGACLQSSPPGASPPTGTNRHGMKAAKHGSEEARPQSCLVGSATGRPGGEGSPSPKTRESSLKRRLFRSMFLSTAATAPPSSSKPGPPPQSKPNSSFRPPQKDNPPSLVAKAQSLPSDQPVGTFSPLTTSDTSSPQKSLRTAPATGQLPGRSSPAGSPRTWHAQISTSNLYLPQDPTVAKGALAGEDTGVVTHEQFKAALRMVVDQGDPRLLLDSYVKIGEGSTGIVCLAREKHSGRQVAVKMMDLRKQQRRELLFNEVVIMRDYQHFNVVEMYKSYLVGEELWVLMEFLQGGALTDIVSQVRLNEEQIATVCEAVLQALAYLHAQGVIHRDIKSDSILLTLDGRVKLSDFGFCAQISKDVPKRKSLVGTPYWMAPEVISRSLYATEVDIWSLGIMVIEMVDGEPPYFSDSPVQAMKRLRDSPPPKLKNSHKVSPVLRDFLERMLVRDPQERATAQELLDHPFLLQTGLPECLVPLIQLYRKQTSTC
Fibroblast growth factor receptor 1 (Homo sapiens), sequence (P11362 22-822 limits assumed): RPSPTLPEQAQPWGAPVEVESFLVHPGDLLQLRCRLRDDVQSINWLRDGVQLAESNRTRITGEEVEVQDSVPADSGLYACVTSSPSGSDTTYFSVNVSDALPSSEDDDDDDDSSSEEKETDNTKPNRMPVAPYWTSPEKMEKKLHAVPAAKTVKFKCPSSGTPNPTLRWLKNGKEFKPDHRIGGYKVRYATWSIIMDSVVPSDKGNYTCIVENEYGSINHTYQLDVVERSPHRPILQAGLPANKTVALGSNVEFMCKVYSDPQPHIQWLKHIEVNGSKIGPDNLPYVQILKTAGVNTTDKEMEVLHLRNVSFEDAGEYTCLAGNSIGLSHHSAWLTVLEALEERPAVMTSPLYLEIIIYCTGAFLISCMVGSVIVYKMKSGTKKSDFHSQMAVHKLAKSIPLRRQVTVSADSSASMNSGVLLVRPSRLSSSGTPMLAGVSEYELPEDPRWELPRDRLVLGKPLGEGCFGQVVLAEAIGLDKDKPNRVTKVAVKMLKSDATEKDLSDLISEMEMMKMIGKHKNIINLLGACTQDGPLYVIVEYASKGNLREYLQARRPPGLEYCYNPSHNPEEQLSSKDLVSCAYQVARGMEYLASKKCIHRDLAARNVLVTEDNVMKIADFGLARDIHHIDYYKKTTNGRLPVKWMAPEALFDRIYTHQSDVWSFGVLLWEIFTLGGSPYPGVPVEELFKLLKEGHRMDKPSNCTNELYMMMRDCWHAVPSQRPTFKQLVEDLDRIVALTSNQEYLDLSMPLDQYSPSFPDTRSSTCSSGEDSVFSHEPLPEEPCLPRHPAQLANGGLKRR

O=C1Nc2ncccc2/C1=C1/Nc2ncccc2C1=O
Activity (MCF7 [1]): 59.53%
Activity [2]: 76%
Activity [3]: 107%
GI50 (SR): 2730 nM
Activity [4]: 100%
GI50 (M14): 391 nM
Activity [5]: 95%
Activity [6]: 142%
Activity [7]: 97%
Activity [8]: 51%
Activity (MCF7 [9]): 18.57%
Activity [10]: 81%
Activity [11]: 97%
Activity [12]: 104%
GI50 (RPMI-8226): 2120 nM
Activity [13]: 98%
Activity [14]: 103%
Activity [15]: 103%
Activity [16]: 68%
Activity [17]: 60%
GI50 [18]: 1390 nM
Activity [19]: 122%
Activity [20]: 65%
Activity [21]: 114%
